# Laboratory results from ChEMBL document CHEMBL1146595, “Constituents from the leaves of Phellodendron amurense var. wilsonii and their bioactivity” (J Nat Prod, 2003).
# What was measured:
# [1] = system: Radical scavenging activity; assay: Antioxidant activity assessed as DPPH free radical scavenging activity at 250 uM; assay type: functional
# How it was run: (§1)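 Radical-scavenging assay run by previously reported methods. Percent inhibition was recorded after a 30 min incubation.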
# [2] = system: Radical scavenging activity; assay: Antioxidant activity assessed as DPPH free radical scavenging activity; assay type: functional; how it was run: as §1
# [3] = biological target: T1, Tyrosinase (Homo sapiens) (UniProt P14679); assay: Inhibition of tyrosinase at 333 uM
# T1 sequence (whole entry): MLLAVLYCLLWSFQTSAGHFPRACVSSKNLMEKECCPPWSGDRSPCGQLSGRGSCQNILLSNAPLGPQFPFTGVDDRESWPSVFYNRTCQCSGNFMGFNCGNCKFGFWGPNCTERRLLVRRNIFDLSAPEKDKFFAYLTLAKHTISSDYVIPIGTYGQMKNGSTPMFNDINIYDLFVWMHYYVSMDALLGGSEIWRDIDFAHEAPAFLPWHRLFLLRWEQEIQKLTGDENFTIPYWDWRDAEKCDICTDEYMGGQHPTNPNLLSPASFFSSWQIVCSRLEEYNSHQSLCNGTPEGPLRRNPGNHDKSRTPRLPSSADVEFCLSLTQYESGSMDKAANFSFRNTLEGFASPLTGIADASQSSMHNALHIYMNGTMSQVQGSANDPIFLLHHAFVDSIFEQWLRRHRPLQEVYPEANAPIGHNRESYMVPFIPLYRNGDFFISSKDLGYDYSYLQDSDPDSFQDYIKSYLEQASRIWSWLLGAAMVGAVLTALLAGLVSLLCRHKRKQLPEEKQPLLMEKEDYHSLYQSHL
Molecule,inhibition [1],IC50 [2],inhibition [3]
O=c1c(O[C@@H]2O[C@H](CO)[C@H](O)[C@H](O)[C@H]2O)c(-c2ccc(O)cc2)oc2cc(O)cc(O)c12,4.5%,,
CC(C)=CCc1c(O)cc(O)c2c1O[C@@H](c1ccc(O)cc1)[C@@H](O)C2=O,20.9%,,
O=c1c(O[C@@H]2O[C@H](CO)[C@@H](O)[C@H](O)[C@H]2O)c(-c2ccc(O)c(O)c2)oc2cc(O)cc(O)c12 [ISOQUERCETIN],,32.2 µM,
O=c1c(O[C@@H]2O[C@H](CO)[C@@H](O)[C@H](O)[C@H]2O)c(-c2ccc(O)cc2)oc2cc(O)cc(O)c12,5.7%,,
CC(C)=CCc1c(O[C@@H]2O[C@H](CO)[C@@H](O)[C@H](O)[C@H]2O)cc(O)c2c1O[C@H](c1ccc(O)cc1)[C@@H](O)C2=O,34.6%,,
VITAMIN E,,8.3 µM,
CC[C@H](CC[C@@H](C)[C@H]1CC[C@H]2[C@@H]3CC=C4C[C@@H](O)CC[C@]4(C)[C@H]3CC[C@]12C)C(C)C,,,14.3%
CC(C)(O)CCc1c(O[C@@H]2O[C@H](CO)[C@@H](O)[C@H](O)[C@H]2O)cc(O)c2c(=O)c(O)c(-c3ccc(O)cc3)oc12 [AMURENSIN],,88.3 µM,15.4%
C=C(C)[C@@H]1CC[C@]2(C)CC[C@]3(C)[C@H](CC[C@@H]4[C@@]5(C)CCC(=O)C(C)(C)[C@@H]5CC[C@]43C)[C@@H]12,,,-2.4%
CC1(C)O[C@H]2CC(=O)OC[C@]23[C@H]2CC[C@@]4(C)[C@H](c5ccoc5)OC(=O)[C@H]5O[C@]54[C@]2(C)C(=O)C[C@@H]13,,,3.6%
